KCNQ1 pot: potentiators or activators of human KCNQ1 potassium channel; B-score at 10 µM; P51787; AID 2648; 310,000 compounds, 0.35% hits; CHO-K1 KCNQ1, thallium flux FluxOR fluorescence; active compounds read high;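 active means fluorescence ratio B-score, a plate-corrected score, at least three library SD, with initial intensity B-score within 5 SD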
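System: Stable KCNQ1 CHO-K1 line | Incubation: 90 min dye loading and 20 min compound exposure, both at room temperature | Measure: Ratio B score | Medium: Assay buffer for compound exposure, DMSO matched across wells | Compound dosing: Single-concentration screen | Probe or stimulus: K+/Tl+ depolarizing stimulus | Measured by: Kinetic FluxOR fluorescence, 10 s baseline plus 110 s post-stimulus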
hERG rescue: hERG (human) protection from proarrhythmic block; Q12809; CHO-hERG, FluxOR thallium flux, dofetilide IC70 present; activation (rescue from dofetilide block), less the hit threshold, % at 10 µM; 310,000 compounds, 0.51% hits; AID 1511;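 active means activation above the mean of controls blocked by dofetilide plus 5 SD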;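 further: thallium influx through hERG after potassium depolarization seen as dye fluorescence rise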
KCNK9 block: human KCNK9 channel inhibition; HEK293 KCNK9, FluxOR thallium flux fluorescence; active compounds read low; B-score at 10 µM; 310,000 compounds, 1.2% hits; AID 488922;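 active means ratio B-score over 3 SD below the library mean, with starting fluorescence within 5 SD of its mean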;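 further: negative B-score means less thallium flux so channel inhibition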
Target sequence (Q9NPC2 whole entry, looked up): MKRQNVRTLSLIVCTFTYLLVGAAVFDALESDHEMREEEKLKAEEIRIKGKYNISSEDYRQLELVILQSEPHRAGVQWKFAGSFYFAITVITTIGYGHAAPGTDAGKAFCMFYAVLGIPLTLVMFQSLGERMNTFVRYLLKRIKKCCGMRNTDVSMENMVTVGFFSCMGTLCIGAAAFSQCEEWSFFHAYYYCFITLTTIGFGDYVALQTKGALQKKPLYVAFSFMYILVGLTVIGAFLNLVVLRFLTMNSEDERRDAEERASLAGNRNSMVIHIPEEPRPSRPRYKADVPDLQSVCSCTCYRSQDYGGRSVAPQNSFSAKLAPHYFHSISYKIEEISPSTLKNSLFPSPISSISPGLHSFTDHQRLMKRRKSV
KCNK3 inh: human KCNK3 channel inhibition, primary screen | B-score at 10 µM | AID 602410 | 340,000 compounds, 0.84% hits | O14649 | CHO-KCNK3 thallium flux, FluxOR fluorescence; active compounds read low;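 active means B-score under library mean minus 4 SD, starting fluorescence ratio at most library mean plus 5 SD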;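 further: more negative B-score means stronger inhibition of thallium flux through KCNK3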
KCC2 mod: modulates chloride dependent transport by human KCC2. Q9H2X9. KCC2 cells, thallium flux FluoZin-2 fluorescence. B-score of Tl+ flux slope (higher = more flux/activation; lower = inhibition) at 10 µM. 190,000 compounds, 2.2% hits. AID 1456;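 active means thallium flux slope and its plate-corrected score both differing from the plate sample mean at a set confidence after two filtering rounds, in either direction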;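 further: slope of fluorescence scaled to starting intensity during 10 to 20 s after thallium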
KCNQ1 block: blocks the human KCNQ1 potassium channel; CHO-K1 KCNQ1, FluxOR thallium flux fluorescence; active compounds read high; 310,000 compounds, 1.3% hits; B-score at 10 µM;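 active means compounds whose thallium flux B-score, printed positive for inhibition, exceeds three library SD while starting fluorescence stays within three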;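 further: channel opened by potassium depolarization with thallium stimulus after 20 min compound exposure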
* = called active by the depositor. This is a sample that favours compounds with a hit; in the whole collection about 4.1% have one here.

Screening O=C(O)CCCn1c(O)c(C=C2N=c3ccccc3=N2)sc1=S returned KCNQ1 pot inactive, hERG rescue -12, KCNK9 block inactive, KCNK3 inh inactive, KCC2 mod -1.9 and KCNQ1 block inactive.
For c1ccc(-c2nc(NCCCn3ccnc3)c3oc4ccccc4c3n2)cc1 the results were KCNQ1 pot inactive, hERG rescue -33, KCNK9 block inactive, KCNK3 inh inactive, KCC2 mod 0.39 and KCNQ1 block inactive.
`Cc1ncc(COCc2ccccc2)c(CO)c1OCc1ccccc1` gave KCNK3 inh inactive.
`CCCn1c(=S)[nH]c2sc3c(c2c1=O)CCCC3` gave KCNQ1 pot 43*, hERG rescue 48*, KCNK9 block inactive, KCNK3 inh inactive and KCNQ1 block inactive.
O=C(Nc1ccc(C(=O)Oc2ccccc2)c(O)c1)c1ccco1 was read as KCNQ1 pot inactive, hERG rescue -10, KCNK9 block -7.2*, KCNK3 inh inactive and KCNQ1 block inactive.
Oc1cc(CNC2CCCCC2)c(O)cc1CNC1CCCCC1 was read as KCNK3 inh inactive.
`Cc1cc(=O)[nH]c(SCC(=O)Nc2ccc(C(=O)O)cc2)n1` gave KCNQ1 pot inactive, hERG rescue -1, KCNK9 block inactive, KCNK3 inh inactive, KCC2 mod -0.099 and KCNQ1 block inactive.
For Cc1c(C(=O)NCC2COc3ccccc3O2)oc2ccc(S(=O)(=O)N(C)C3CCCCC3)cc12 (stereo not given) the results were KCNQ1 pot inactive, hERG rescue -12, KCNK9 block inactive, KCNK3 inh inactive, KCC2 mod -1.2 and KCNQ1 block 6*.
`N#Cc1cc([N+](=O)[O-])c(-n2nnc3ccccc32)c([N+](=O)[O-])c1` gave KCNQ1 pot inactive, hERG rescue -24, KCNK9 block inactive, KCNK3 inh inactive, KCC2 mod 0.69 and KCNQ1 block 8*.
`Cc1occc1C(=O)/C(C#N)=C/c1ccc(O)c(Br)c1` gave KCNQ1 pot inactive, hERG rescue -25, KCNK9 block inactive, KCNK3 inh inactive and KCNQ1 block 11*.
Cc1ccc(NC(=O)c2sccc2-n2cccc2)c(C)c1 was read as KCNQ1 pot inactive, hERG rescue -17, KCNK9 block -8.1*, KCNK3 inh inactive, KCC2 mod 0.15 and KCNQ1 block inactive.
`CC(C)C(=O)Nc1ncc(C(F)(F)F)cc1Cl` gave KCNQ1 pot inactive, hERG rescue -8, KCNK9 block inactive, KCNK3 inh inactive, KCC2 mod 0.13 and KCNQ1 block inactive.
CCCn1c(SC(C(=O)Nc2cc(C)ccc2OC)c2ccccc2)nc2ccccc2c1=O (stereo not given) was read as KCNQ1 pot inactive, hERG rescue -6, KCNK9 block inactive, KCNK3 inh inactive, KCC2 mod 14* and KCNQ1 block inactive.
Screening O=C(COc1ccccc1)NC(=S)Nc1cccc([N+](=O)[O-])c1 returned KCNQ1 pot inactive, hERG rescue -1, KCNK9 block inactive, KCNK3 inh inactive, KCC2 mod 43* and KCNQ1 block inactive.
`CC1(C)SC(=S)N(NC(=O)Nc2ccccc2)C1N(O)C(=O)Nc1cccc2ccccc12` (stereo not given) gave KCNQ1 pot inactive, hERG rescue -11, KCNK9 block inactive, KCNK3 inh inactive, KCC2 mod 0.54 and KCNQ1 block 9*.
Screening Cc1ccc(C)c(S(=O)(=O)/N=C2\C=C(NS(=O)(=O)c3ccccc3)C(=O)c3ccccc32)c1 returned KCNQ1 pot inactive, hERG rescue -17, KCNK9 block inactive, KCNK3 inh inactive and KCNQ1 block 10*.
Screening O=c1cc(CNc2cc(C(F)(F)F)cc(C(F)(F)F)c2)nc2sccn12 returned KCNQ1 pot inactive, hERG rescue -3, KCNK9 block -7.4*, KCNK3 inh inactive, KCC2 mod -1.7 and KCNQ1 block inactive.
`CCOC(=O)C1CN(S(=O)(=O)c2ccccc2)CCN1S(=O)(=O)c1ccccc1` (stereo not given) gave KCNQ1 pot inactive, hERG rescue -8, KCNK9 block inactive, KCNK3 inh inactive and KCNQ1 block inactive.
O=C(NC(=S)Nc1ccc2oc(=O)ccc2c1)c1cccc(Cl)c1 was read as KCNQ1 pot inactive, hERG rescue 0, KCNK9 block inactive, KCNK3 inh inactive and KCNQ1 block inactive.
`CCCC(c1nnnn1C(C)(C)CC)N(Cc1ccco1)Cc1cc2ccc(OC)cc2[nH]c1=O` (stereo not given) gave KCNQ1 pot inactive, hERG rescue -10, KCNK9 block -6.8*, KCNK3 inh inactive, KCC2 mod -0.5 and KCNQ1 block inactive.
Cc1ccc(C2CC(c3ccccc3)=NN2C(=S)Nc2ccccc2)o1 (stereo not given) was read as KCNQ1 pot inactive, hERG rescue -10, KCNK9 block inactive, KCNK3 inh inactive, KCC2 mod 0.16 and KCNQ1 block 6*.
Screening CC(=O)CC1OC(=O)C(Br)=C1NCc1ccccc1 (stereo not given) returned KCNQ1 pot inactive, hERG rescue -7, KCNK9 block inactive, KCNK3 inh inactive, KCC2 mod 0.62 and KCNQ1 block 6*.
CCC(C)c1ccc(S(=O)(=O)N2CCN(C(=O)c3ccc(Cl)c(S(=O)(=O)N4CCOCC4)c3)CC2)cc1 (stereo not given) was read as KCNK3 inh -9.6*.
COc1ccccc1N1CCN(Cc2cc(Br)c(O)c3ncccc23)CC1 was read as KCNQ1 pot inactive, hERG rescue -7, KCNK9 block inactive, KCNK3 inh inactive, KCC2 mod 7.2* and KCNQ1 block inactive.
For CC(C)(C)S(=O)(=O)N1C[C@@H]2C(=CC[C@H]3C(=O)N(c4ccccc4)C(=O)[C@@H]23)[C@@H]1CCO the results were KCNK3 inh inactive.
Cc1csc(N/N=C/c2ccc([N+](=O)[O-])cc2)n1 was read as KCNQ1 pot 9*, hERG rescue 1, KCNK9 block inactive, KCNK3 inh inactive and KCNQ1 block inactive.

Compound activity deposited in PubChem BioAssay by several laboratories.
